Screening results (PubChem BioAssay)
PAFAH2 inh = PAFAH2 (human) inhibition | recombinant PAFAH2, FP-rhodamine activity probe, fluorescence polarization | Q99487 | 0.99% of 340,000 active | inhibition, % at 3.39 µM;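 active = inhibition above the mean over all tested compounds plus 3 SD, cut at about 30% in these data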;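 also: inhibitors block probe labeling of enzyme so polarization drops; 0% = enzyme with DMSO and 100% = wells lacking PAFAH2 protein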
ARFGAP1 inh = inhibits rat ARF GTPase activating protein 1; inhibition, % at 16.5 µM; AID 651572; 0.26% of 360,000 active; Arfgap1-stimulated ARF1 GTP hydrolysis, GDP FP detection;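 active = inhibition above a per-plate limit, mean inhibition of low control wells plus 3 SD, cut at about 25% in these data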;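 also: 0% = DMSO wells with enzyme and 100% = wells lacking Arfgap1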
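system = rat Arfgap1 catalytic domain, aa 1-136 | technique = FP, GDP Alexa 633 tracer displaced from anti-GDP antibody, 620/688 nm | compound = one concentration, 16.5 µM, DMSO 1.26% | medium = HEPES-based buffer, pH 7.5 | timing = compound-enzyme preincubation 20 min, reaction 120 min, detection 60 min, 25 °C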
pPAFAH FP inh = pPAFAH (human) enzyme inhibition; inhibition, % at 3.39 µM; recombinant pPAFAH, FP-rhodamine probe fluorescence polarization; Q13093; 1.5% of 330,000 active;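 active = inhibition above the mean inhibition across the screen plus 3 SD, cut at about 25% in these data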;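 also: inhibitors block binding of the rhodamine activity-based probe so polarization drops; 0% = enzyme with DMSO and 100% = wells lacking pPAFAH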
PAFAH1B2 FP inh = blocks human PAF acetylhydrolase 1b catalytic subunit 2 | P68402 | recombinant PAFAH1B2, FP-rhodamine activity probe, fluorescence polarization | inhibition, % at 3.39 µM | 1.2% of 340,000 active | AID 492953;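 active = inhibition above the mean of all tested compounds plus 3 SD, cut at about 24% in these data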;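 also: 0% = enzyme with DMSO and 100% = wells lacking PAFAH1B2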
Target sequence (P68402 whole entry, looked up): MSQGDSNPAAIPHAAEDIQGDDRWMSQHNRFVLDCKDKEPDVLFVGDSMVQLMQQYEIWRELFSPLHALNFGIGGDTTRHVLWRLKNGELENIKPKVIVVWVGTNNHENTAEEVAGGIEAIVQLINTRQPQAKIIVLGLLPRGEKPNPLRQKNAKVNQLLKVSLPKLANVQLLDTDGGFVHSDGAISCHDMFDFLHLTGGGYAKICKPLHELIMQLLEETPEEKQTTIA
PAFAH1B3 FP inh = inhibitors of human PAFAH1B3. Q15102. recombinant PAFAH1B3, FP-rhodamine probe, fluorescence polarization. inhibition, % at 3.39 µM. 0.28% of 340,000 active;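 active = inhibition above the screen-wide average of all tested compounds plus 3 SD, cut at about 25% in these data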;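 also: 0% = enzyme with DMSO only and 100% = wells lacking PAFAH1B3 protein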
ASAP1 inh = inhibitors of human ASAP1 ArfGAP activity; inhibition, % at 16.5 µM; Q9ULH1; ASAP1-stimulated ARF1 GTP hydrolysis, GDP FP detection; 0.19% of 360,000 active; AID 624377; in the data active = inhibition above about 25%;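 also: 0% = vehicle with enzyme and substrate and 100% = no enzyme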
Target sequence (Q9ULH1 325-724 limits assumed): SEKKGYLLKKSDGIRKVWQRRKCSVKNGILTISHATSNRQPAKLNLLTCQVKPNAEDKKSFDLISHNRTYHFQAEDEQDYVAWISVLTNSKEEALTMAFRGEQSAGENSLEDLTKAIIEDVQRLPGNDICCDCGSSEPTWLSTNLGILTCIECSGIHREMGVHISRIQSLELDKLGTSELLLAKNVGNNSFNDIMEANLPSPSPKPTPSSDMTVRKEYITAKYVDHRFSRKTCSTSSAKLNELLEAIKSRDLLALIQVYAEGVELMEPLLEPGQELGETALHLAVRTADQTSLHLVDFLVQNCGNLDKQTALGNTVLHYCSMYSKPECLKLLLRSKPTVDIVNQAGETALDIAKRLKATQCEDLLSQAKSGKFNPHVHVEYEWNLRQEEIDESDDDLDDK
Numbers without * were called inactive; x = no result given. A selection: hits, their analogues and other compounds. The true share with any hit is near 2.8%.

SMILES	PAFAH2 inh	ARFGAP1 inh	pPAFAH FP inh	PAFAH1B2 FP inh	PAFAH1B3 FP inh	ASAP1 inh
COc1ccccc1-c1cc(C(=O)Nc2sc3c(c2C#N)CCC(C)C3)c2ccccc2n1 (stereo unspecified)	-17.1	1.3	-2.7	1.2	-2.3	6.8
CCOc1ccccc1OCCCC(=O)NNC(=O)c1nn(C)c(=O)c2ccccc12	0.0	-12.8	-6.8	6.7	2.5	13.3
Nc1nc(N)n(-c2ccccc2)c(=Nc2ccccc2)n1	-0.3	3.7	4.7	3.0	2.7	-3.1
Cc1cc(NCCN2CCOCC2)n2nc(C)c(-c3ccc(Cl)cc3)c2n1	5.4	5.9	27.8*	0.8	3.4	5.8
CCOC(=O)C1CCN(S(=O)(=O)c2ccc3[nH]c(=O)c(=O)[nH]c3c2)CC1	0.9	3.1	8.7	5.7	0.2	0.5
CCN(Cc1cnn(C)c1)C(=O)c1ccc2nc(Cc3ccccc3F)oc2c1	x	5.3	x	x	x	1.4
CCSC(=O)NC12CC3CC(CC(C3)C1)C2	3.2	-2.9	2.7	16.6	1.0	-7.0
Cc1ccc(NS(=O)(=O)c2cc([N+](=O)[O-])ccc2NNC(=S)Nc2cccc(Cl)c2)c(C)c1	10.1	x	22.1	41.0*	-12.3	x
NC(=O)c1ncn([C@@H]2O[C@H](CNCc3cc(Cl)ccc3OCc3ccc(Cl)cc3)[C@@H](O)[C@H]2O)n1	12.6	-8.9	x	28.5*	4.4	8.2
Cc1ccsc1/C=C/C1=Cc2c(sc(NC(=O)CSc3n[nH]c(N)n3)c2C#N)C(C)(C)C1	11.7	-0.4	32.3*	-0.3	-5.2	6.0
CC(NC(=O)COC(=O)c1cc(NS(=O)(=O)c2ccc(Cl)c([N+](=O)[O-])c2)ccc1O)C1CC2CCC1C2 (stereo unspecified)	25.0	0.7	28.5*	21.6	4.3	-3.2
O=C(CCSc1ccc(Cl)cc1)NN=C1CCCCCC1	0.7	-10.3	3.2	24.5*	3.3	-0.8
Cc1ccc(NC(=S)NNC(=O)c2ccc(N3CCOCC3)c([N+](=O)[O-])c2)cc1C	11.7	-6.2	25.9*	3.6	13.5	11.8
Cc1ccccc1NC(=O)C(C)OC(=O)C1CC(=O)N(Cc2ccco2)C1 (stereo unspecified)	3.1	6.2	-2.4	3.3	7.2	-2.1
O=Cc1cc(N=Nc2ccccc2Cl)ccc1O	10.3	-19.1	27.7*	9.5	13.2	-22.5
O=C(OC[C@H]1O[C@@H](OC(=O)c2cc(O)c(O)c(OC(=O)c3cc(O)c(O)c(O)c3)c2)[C@H](OC(=O)c2cc(O)c(O)c(OC(=O)c3cc(O)c(O)c(O)c3)c2)[C@@H](OC(=O)c2cc(O)c(O)c(OC(=O)c3cc(O)c(O)c(O)c3)c2)[C@@H]1OC(=O)c1cc(O)c(O)c(OC(=O)c2cc(O)c(O)c(O)c2)c1)c1cc(O)c(O)c(OC(=O)c2cc(O)c(O)c(O)c2)c1	x	x	70.2*	x	x	x
C(COC1CC2CC1C1C2CC2OC21)OC1CC2CC1C1C2CC2OC21 (stereo unspecified)	-4.5	-13.8	x	-1.3	2.0	1.1
N[C@@H](Cc1c[nH]c2ccc(O)cc12)C(=O)O	-1.4	6.2	10.1	-0.7	-5.2	-1.0
CC(=O)Nc1ccc(S(=O)(=O)c2ccc(C)cc2)cc1	7.4	-1.9	-2.8	25.1*	14.2	12.2
Cc1ccc(SCCNC(=O)c2ccccc2)cc1	7.9	-0.5	2.5	26.5*	8.9	1.2
COc1ccc(S(=O)(=O)Nc2ccc3c(c2)C(=O)N([C@H](C)CO)C[C@H](C)[C@@H](CN(C)S(=O)(=O)c2cccs2)O3)cc1	7.5	-11.8	5.0	25.5*	6.6	0.7
Cc1ccc(NS(=O)(=O)c2ccc3c(c2)N(C)CCO3)cc1	3.6	-1.6	28.1*	10.9	-0.9	-12.1
O=C1/C(=C/c2cccs2)CCC/C1=C\c1cccs1	-1.4	-3.4	29.1*	11.7	8.2	-2.0
COc1ccc(Oc2nc(-c3cccnc3)nc3ccccc23)cc1	-8.8	-6.2	-2.1	-1.0	0.9	3.4
Cc1c(C(=O)OCC(=O)NC(C)c2ccccc2)oc2ccccc12 (stereo unspecified)	4.9	7.9	-1.1	0.2	3.0	-8.3
SMILES	PAFAH2 inh	ARFGAP1 inh	pPAFAH FP inh	PAFAH1B2 FP inh	PAFAH1B3 FP inh	ASAP1 inh
O=S(=O)(Oc1ccccc1N1CCCCC1)c1ccccc1	7.4	6.2	-5.6	30.9*	4.9	4.7
CCCS(=O)(=O)NC(=O)C1(C)CCCN(C(=O)c2cc(F)cc(F)c2)C1 (stereo unspecified)	x	-4.9	x	x	x	-7.4
Cc1ccc(NC(C(=O)c2ccccc2)c2ccccc2)cc1 (stereo unspecified)	0.5	8.6	x	2.5	10.1	-5.7
CCOC(=O)c1cc(OCC)c2c(ccc3ccccc32)n1	x	8.3	x	x	x	4.7
Cc1onc(-c2ccccc2)c1C(=O)NC(=S)Nc1sc2c(c1C#N)CCCC2	10.5	-12.7	0.6	9.1	1.8	-1.7
CSc1cccc(NC(=O)C2CC(=O)N(c3ccc4c(c3)OCCO4)C2)c1 (stereo unspecified)	x	-5.8	x	x	x	4.4
CC(=O)NCCc1nc2cc(NS(=O)(=O)c3ccc(Cl)cc3)ccc2n1C	8.4	-0.3	-6.6	14.3	1.6	-3.1
CCOC(=O)Cn1c(=O)oc2cc(S(=O)(=O)Nc3c(C)cc(C)cc3C)ccc21	5.5	3.2	25.0*	-0.6	6.0	-8.5
CCCCC[C@@H]1C=C(C(=O)O)[C@H](c2ccc(Br)cc2)N1S(=O)(=O)c1ccc(C)cc1	3.6	-13.1	4.0	26.7*	0.3	-2.1
O=C(O)CNC(=O)C12CC3CC(CC(Cl)(C3)C1)C2	0.4	3.7	2.2	32.8*	6.7	1.1
CCC(CNc1cc(OC)cc2cccnc12)NC1CCCCC1 (stereo unspecified)	-0.5	7.2	25.4*	4.8	13.3	18.1
COc1ccc(S(=O)(=O)N2CCOCC2)cc1NC(=O)c1sccc1C	9.6	4.2	3.3	-0.8	-3.0	21.4
Cc1ccc(S(=O)(=O)N2[C@@H](c3ccc(C#N)cc3)C(C(=O)O)=C[C@H]2CC2CCCC2)cc1	4.0	3.2	1.6	26.8*	-1.3	1.7
O=C(Cc1cccs1)N/N=C/C=C/c1ccco1	6.4	1.6	24.7*	5.9	0.8	0.9
Cc1ccc(S(=O)(=O)N2CCC(=O)N(C(COCc3ccc(Cl)cc3)Cc3ccccc3)CC2)cc1 (stereo unspecified)	6.5	4.2	8.5	24.5*	9.2	-6.0
CCOC(=O)c1ccc(-c2c(-c3ccccc3OC)oc3ccccc23)cc1F	-11.7	-1.5	3.0	7.6	14.7	1.2
O=C(CN1C(=O)COc2ccc(S(=O)(=O)N3CCOCC3)cc21)NCc1ccccn1	-3.4	-5.2	-0.1	2.7	6.9	3.4
CC(NC(=O)COC(=O)COc1ccc(C(=O)c2ccccc2)cc1)c1ccccc1 (stereo unspecified)	-0.1	-6.5	11.3	7.9	5.5	1.9
O=C(O)c1cccc(Cn2c(Cl)c(/C=N/NC(=O)c3ccccc3)sc2=O)c1	-0.3	-7.5	7.7	4.0	3.4	2.3
CCCCOC(=O)c1ccc(NC(=O)COC(=O)C2CC2C)cc1 (stereo unspecified)	x	6.1	x	x	x	6.2
COc1ccccc1N=C1NC(=O)/C(=C/c2ccc(N(C)C)cc2)S1	11.0	2.6	19.8	0.2	12.8	-4.2
CC(=O)NN1C(=O)/C(=C\c2ccc(Br)o2)SC1=S	2.7	1.1	27.3*	-3.7	0.2	-10.2
COC(=O)C(C)Oc1ccc2c3c(c(=O)oc2c1)CCCCC3 (stereo unspecified)	2.5	4.7	27.7*	0.6	-0.7	-1.3
O=C(N/N=C\c1ccccn1)c1cccc(C(=O)N/N=C\c2ccccn2)n1	-42.6	12.8	7.0	41.7*	52.9*	-3.4
